Experimental data of several laboratories.
Lines come from different studies, so protocols differ.
Nos2: Nitric oxide synthase, inducible (Nos2, Mus musculus, UniProt P29477)
STK38: Serine/threonine-protein kinase 38 (STK38, Homo sapiens, UniProt Q15208)

Structure (SMILES) | target | observed | action | method | concentration | measurement | result
c1ccc(C(NCCNC(c2ccccc2)c2ccccc2)c2ccccc2)cc1 | Nos2 | enzyme activity | inhibitor |  | 10 µM | inhibition | 3%
COc1ncccc1-c1cnn2ccc(N3CCN(C(=O)OC(C)C)CC3)nc12 | STK38 | binding |  | competition with immobilised ligand | 1 µM | remaining binding | 84%
COc1cc(Nc2ncc(F)c(Nc3ccc4c(n3)NC(=O)C(C)(C)O4)n2)cc(OC)c1OC | Citron Rho-interacting kinase (CIT, Homo sapiens, UniProt O14578) | binding |  |  | 10 µM | inhibition | 99%
C[C@H](C(=O)N[C@H]1COc2ccccc2[C@@H]1S(C)(=O)=O)c1ccc(F)cc1 | Nos2 | enzyme activity | inhibitor |  | 10 µM | inhibition | 3%
Cc1nn(C)cc1-c1nc2c(N3CCN(Cc4ccc(Cl)cc4)CC3)c(Cl)cnc2[nH]1 | STK38 | binding |  | competition with immobilised ligand | 1 µM | remaining binding | 86%
C#Cc1n[nH]c2c(-c3cn(C(C)c4ccccn4)c(=O)[nH]c3=O)cc(F)cc12 (centres unmarked) | Proto-oncogene tyrosine-protein kinase receptor Ret (RET, Homo sapiens, UniProt P07949, V804L) | enzyme activity | inhibitor |  | 1 µM | inhibition | 4.9%
Nc1ncc(-c2nc(N3CCOCC3)nc(N3CCOCC3)n2)c(C(F)F)n1 | Proto-oncogene tyrosine-protein kinase receptor Ret (RET, Homo sapiens, UniProt P07949, M918T) | binding |  | competition with immobilised ligand | 10 µM | remaining binding | 78%
Cc1sc2c(c1C)C(c1ccc(Cl)cc1)=N[C@@H](CC(=O)OC(C)(C)C)c1nnc(C)n1-2 | Stimulator of interferon genes protein (STING1, Homo sapiens, UniProt Q86WV6, H232R) | thermal stability |  | DSF | 50 µM | ΔTm | -0.5 °C
